Reference: ChEMBL document CHEMBL2331274, “SAR based design of nicotinamides as a novel class of androgen receptor antagonists for prostate cancer” (J Med Chem, 2013)
The source made the active and inactive calls. The rule behind the calls is not given here.

Experiments:
LNCaP [1] = test: Cytotoxicity against human androgen-dependent LNCAP cells after 6 days by MTS/PMS assay; type: functional, cell-based; details: 144 h
LNCaP [2] = test: Cytotoxicity against human androgen-dependent LNCAP cells at 10 uM after 7 days by MTS/PMS assay relative to control; type: functional; details: for inhibition of growth at 10 µM: 168 h, read-out: GI
MEF = test: Cytotoxicity against mouse MEF cells at 10 uM after 4 days by MTS/PMS assay; type: cell-based; details: 96 h
Androgen receptor [3] = biological target: T1, Androgen receptor (Mus musculus, UniProt P19091); test: Displacement of [3H] ]5alpha-DHT from mouse androgen receptor expressed in monkey COS7 cells after 2 hrs by scintillation counting analysis; type: cell-based, COS-7
T1 sequence (P19091 whole entry): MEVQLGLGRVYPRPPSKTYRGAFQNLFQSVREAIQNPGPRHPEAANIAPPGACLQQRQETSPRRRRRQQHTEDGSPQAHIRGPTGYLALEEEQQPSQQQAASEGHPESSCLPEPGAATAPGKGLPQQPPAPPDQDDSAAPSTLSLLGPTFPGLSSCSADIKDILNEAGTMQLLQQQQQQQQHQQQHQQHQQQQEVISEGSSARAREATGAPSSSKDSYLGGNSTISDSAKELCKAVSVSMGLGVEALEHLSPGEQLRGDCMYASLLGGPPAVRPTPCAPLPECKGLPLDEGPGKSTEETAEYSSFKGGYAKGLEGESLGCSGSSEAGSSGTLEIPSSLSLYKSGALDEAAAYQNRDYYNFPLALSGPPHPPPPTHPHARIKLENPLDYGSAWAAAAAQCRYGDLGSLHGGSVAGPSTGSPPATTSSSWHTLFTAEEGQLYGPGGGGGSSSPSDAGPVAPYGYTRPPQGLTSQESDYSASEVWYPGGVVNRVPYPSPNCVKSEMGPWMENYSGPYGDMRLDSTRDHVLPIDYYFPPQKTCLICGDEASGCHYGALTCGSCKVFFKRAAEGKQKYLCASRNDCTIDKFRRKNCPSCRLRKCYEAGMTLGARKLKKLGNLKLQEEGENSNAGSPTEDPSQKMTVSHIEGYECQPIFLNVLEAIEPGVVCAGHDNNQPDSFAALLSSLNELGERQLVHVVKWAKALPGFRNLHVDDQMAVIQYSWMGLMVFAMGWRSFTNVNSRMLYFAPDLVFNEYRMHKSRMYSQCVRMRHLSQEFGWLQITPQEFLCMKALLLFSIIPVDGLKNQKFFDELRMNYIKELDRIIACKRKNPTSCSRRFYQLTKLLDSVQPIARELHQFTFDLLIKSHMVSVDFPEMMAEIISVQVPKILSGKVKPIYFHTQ

[4] = (§1) Cytotoxicity against human androgen-independent/AR-positive C4-2 cells […] after 4 days by MTS/PMS assay; type: functional, cell-based; details: LNCaP C4-2, 96 h
Androgen receptor [5] = biological target: T1, Androgen receptor; test: Antagonist activity at mouse androgen receptor assessed as inhibition of transactivation after 24 hrs by cell-based luciferase reporter gene assay
[6] = biological target: T2, Androgen receptor (Homo sapiens) (UniProt P10275); test: Inhibition of DHT-induced androgen receptor-mediated GFP-AR protein nuclear translocation in human PPC1 cells at 10 uM after 1 hr by DAPI staining-based fluorescence microscopic analysis; type: cell-based; details: PPC-1
T2 sequence (whole entry): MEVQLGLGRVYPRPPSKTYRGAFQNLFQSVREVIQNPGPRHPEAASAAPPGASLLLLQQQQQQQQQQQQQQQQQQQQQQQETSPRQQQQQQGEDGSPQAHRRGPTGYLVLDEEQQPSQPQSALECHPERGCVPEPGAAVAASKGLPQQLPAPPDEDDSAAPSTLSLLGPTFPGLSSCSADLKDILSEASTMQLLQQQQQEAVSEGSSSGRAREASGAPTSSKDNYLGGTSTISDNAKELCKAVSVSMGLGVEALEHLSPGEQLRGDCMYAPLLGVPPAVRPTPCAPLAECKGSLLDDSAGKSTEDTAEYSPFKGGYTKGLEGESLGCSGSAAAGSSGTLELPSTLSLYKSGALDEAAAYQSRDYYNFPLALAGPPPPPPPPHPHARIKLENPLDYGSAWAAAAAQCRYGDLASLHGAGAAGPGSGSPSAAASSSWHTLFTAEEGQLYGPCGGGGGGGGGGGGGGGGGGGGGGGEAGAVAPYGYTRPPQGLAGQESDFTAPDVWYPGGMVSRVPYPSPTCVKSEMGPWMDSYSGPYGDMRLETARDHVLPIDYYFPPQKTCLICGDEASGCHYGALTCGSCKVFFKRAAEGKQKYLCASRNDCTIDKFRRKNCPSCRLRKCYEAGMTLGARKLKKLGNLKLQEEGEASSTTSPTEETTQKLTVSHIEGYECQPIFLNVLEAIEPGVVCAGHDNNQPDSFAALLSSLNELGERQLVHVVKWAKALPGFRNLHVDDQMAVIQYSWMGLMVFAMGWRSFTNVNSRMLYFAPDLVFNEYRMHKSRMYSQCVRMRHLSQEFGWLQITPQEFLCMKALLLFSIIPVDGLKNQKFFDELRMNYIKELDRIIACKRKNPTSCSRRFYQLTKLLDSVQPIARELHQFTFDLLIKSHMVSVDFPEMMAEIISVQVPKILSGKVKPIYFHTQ

[7] = biological target: T2, Androgen receptor (Homo sapiens); test: Inhibition of androgen receptor-mediated SRC1 coactivator recruitment in human PPC1 cells at 10 uM after 1 hr by DAPI staining-based fluorescence microscopic analysis; type: cell-based; details: PPC-1
PPC-1 = test: Cytotoxicity against human androgen-independent/AR-negative PPC1 cells after 3 days by MTS/PMS assay; type: functional, cell-based
[8] = biological target: T3, Androgen receptor (Mus musculus) (UniProt P19091); test: Agonist activity at mouse androgen receptor at 10 uM after 24 hrs by cell-based luciferase reporter gene assay relative to control
T3 sequence (whole entry): T1 sequence (P19091 whole entry)
How it was run: (§2)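 Transcriptional activity is expressed as a percentage after 10 μM compound, given alone for agonist mode or with 10 nM DHT for antagonist mode. Data are from triplicate experiments.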

[9] = biological target: T2, Androgen receptor (Homo sapiens); test: Inhibition of androgen receptor-mediated SRC2 coactivator recruitment in human PPC1 cells at 10 uM after 1 hr by DAPI staining-based fluorescence microscopic analysis; type: cell-based; details: PPC-1
[10] = biological target: T3, Androgen receptor (Mus musculus); test: Antagonist activity against mouse androgen receptor assessed as reduction of 10 nM DHT-induced transcriptional activity at 10 uM after 24 hrs by cell-based luciferase reporter gene assay relative to control; how it was run: as §2
LNCaP C4-2 = test: as §1; type: functional, cell-based

Ki (Androgen receptor [3]) [µM] | IC50 (Androgen receptor [5]) [µM] | inhibition [6] | inhibition [7] | Activity [8] [%] | inhibition [9] | inhibition [10] [%] | SMILES | IC50 (LNCaP [1]) [µM] | inhibition of growth at 10 µM (LNCaP [2]) [%] | Activity (MEF) | IC50 [4] [µM] | Activity (PPC-1) | growth inhibition (GI) (LNCaP [2]) | growth inhibition (GI) (LNCaP C4-2)
> 50 | 0.46 | Active | Active | 3.9 | Active | 95.1 | CCOc1ccc2c(c1)CCN(c1ccc(C(=O)Nc3cccc(C)n3)cn1)C2 | 1.47 | 80 | Non-toxic | 11.8 | inactive |  | 
25.6 | 0.99 | Active | Active | 4.7 | Active | 95.6 | COc1ccc2c(c1OC)CCN(c1ccc(C(=O)Nc3cccc(C)n3)cn1)C2 | 0.68 | 90 | Non-toxic | 2.5 | inactive |  | 
1.46 | 4.45 |  | Active | 3 | Active | 89.9 | Cc1cccc(NC(=O)c2ccc(N3CCc4ccccc4C3)nc2)n1 |  |  |  |  | inactive | Active | Active
